Source: ChEMBL document CHEMBL4834396, “Molecular Recognition and Imaging of Human Telomeric G-Quadruplex DNA in Live Cells: A Systematic Advancement of Thiazole Orange Scaffold To Enhance Binding Specificity and Inhibition of Gene Expression” (J Med Chem, 2021)
The source made the active and inactive calls.

Tests used:
HeLa [1] = experiment: Downregulation of hTERT mRNA expression in human HeLa cells at 5 to 20 uM by qRT-PCR analysis; format: functional, cell-based; settings: dose 5-20 µM
Outline: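 HeLa cells were treated with graded compound concentrations, then incubated 36 h. RNA was extracted with Trizol/chloroform, reverse transcribed and quantified by qRT-PCR. GAPDH served as internal control, with relative expression by the ΔΔCt method; three independent experiments, mean ± SD.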

HeLa [2] = experiment: Induction of cellular senescence in human HeLa cells assessed as positive SA-beta-Gal cells at 0.5 to 4 uM incubated for 18 days by inverted fluorescence microscopic analysis; format: functional, cell-based; settings: dose 0.5-4 µM, time 18.0 day
Outline: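 HeLa cells were exposed to compound for 18 days, with drug-containing medium replaced every three days. Cells were then fixed 15 min at room temperature and stained for β-galactosidase at 37 °C overnight. Stained cells were examined under an inverted microscope.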

[3] = tested on: Quadruplex DNA [UNDEFINED MUTATION]; experiment: Binding affinity to telomeric Htg24 G-quadruplex DNA G3T mutant (unknown origin) assessed as negative fluorescence signal at 5 uM under pH condition 7.4 by fluorescence titration analysis; format: nucleic-acid assay; settings: Homo sapiens
Outline: (§1)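 Ligand held at 5 μM and mixed with each Htg24 point mutant in Tris-HCl buffer containing 60 mM KCl, pH 7.4. Fluorescence was read, and the signal change was computed as (F mutant − F wild type)/F wild type.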

[4] = tested on: Quadruplex DNA [UNDEFINED MUTATION]; experiment: Binding affinity to telomeric Htg24 G-quadruplex DNA G3C mutant (unknown origin) assessed as negative fluorescence signal at 5 uM under pH condition 7.4 by fluorescence titration analysis; format: nucleic-acid assay; settings: Homo sapiens; outline: as §1
Quadruplex DNA = experiment: Binding affinity to telomeric Htg24 G-quadruplex DNA (unknown origin) at 5 uM at pH 7.4 by UV-spectrophotometric titration analysis; format: nucleic-acid assay
Outline: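 UV-vis titration of ligand (5 μM) with Htg24 (0–15 μM) in 10 mM Tris-HCl pH 7.4 containing 60 mM KCl, added until saturation.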

Measured: Activity

CN(C)c1ccc(/C=C/c2cc(/C=C3\Sc4ccccc4N3CCCN3CCOCC3)c3ccccc3[n+]2C)cc1.[I-]
active: all assays above
